The values that follow come from paper PMC3190051 (Bioorganic & medicinal chemistry letters, 2011).

Series [1] has as its system M2–M5. Kind of series: M2–M5 selectivity, full CRCs in HTS high-expressing CHO cell lines. The format is cell-based, rat. The note with it: read-out: M2–M5 EC50s; HTS high-expressing CHO cell line; average of at least three determinations.
In series [2] the test system is M2–M5. Conditions: read-out: EC50 versus M2–M5; ML071 probe data; cited from earlier work.
The subject of series [3] is 68 GPCRs, ion channels and transporters (including all the BARs). Conditions: 10 µM; cited from earlier work.
The subject of series [4] is TREx293-hM1 cells. Conditions: in cell culture; cited from earlier work.
In series [5] the test system is NMDA receptor currents in hippocampal CA1 pyramidal cells. The note with it: cited from earlier work.
For series [6], the target named is T1, M1 (Rattus norvegicus, UniProt P08482).
T1 sequence (P08482 1-460): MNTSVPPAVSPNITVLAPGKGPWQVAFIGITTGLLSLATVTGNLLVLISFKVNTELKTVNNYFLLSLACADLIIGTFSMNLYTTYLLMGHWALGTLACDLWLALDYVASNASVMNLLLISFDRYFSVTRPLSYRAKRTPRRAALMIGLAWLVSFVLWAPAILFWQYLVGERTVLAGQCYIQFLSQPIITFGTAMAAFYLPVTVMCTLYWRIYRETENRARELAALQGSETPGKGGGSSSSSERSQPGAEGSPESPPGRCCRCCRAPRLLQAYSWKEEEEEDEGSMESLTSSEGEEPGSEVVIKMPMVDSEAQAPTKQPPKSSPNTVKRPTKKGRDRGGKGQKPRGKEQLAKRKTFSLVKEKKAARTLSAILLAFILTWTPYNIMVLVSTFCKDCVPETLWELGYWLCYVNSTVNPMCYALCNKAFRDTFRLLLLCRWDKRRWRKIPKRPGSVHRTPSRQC
The series can be described thus: functional M1 agonist assay in rat HTS high-expressing CHO cell line. The format is cell-based. The note with it: 10 µM M1 single point screen.

For series [7], the system named is TREx293-hM1 cells.
Series [8] has as its system 68 GPCRs, ion channels and transporters (including all the BARs). The series can be described thus: radioligand binding panel of 68 GPCRs, ion channels and transporters. The note with it: 10 µM.
A further series addresses D2 receptor (Homo sapiens, UniProt P14416). Kind of series: functional D2 antagonism CRC. The format is cell-based.
For series [9], the system named is NMDA receptor currents in hippocampal CA1 pyramidal cells. Kind of series: potentiation of NMDA receptor currents, whole cell recording. The series is classed as cell-based. Conditions: 30 µM. An outline of the steps:
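Whole-cell recording of NMDA-evoked currents in hippocampal CA1 pyramidal cells. Current amplitude was normalized and followed over time before, during and after application of 30 µM test compound.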

A short description of the next series: intrinsic clearance, rat. The series is classed as in vitro ADME.
The nature of series [10]: intrinsic clearance, human. The series is classed as in vitro ADME.
The next series is described as follows: oral plasma:brain level. The series is classed as in vivo, male Sprague-Dawley rats. The note with it: 10 mg/kg oral, 90 minute endpoint, individual animal.
In series [11] the target is T2, M1 (Homo sapiens, UniProt P11229).
T2 sequence (P11229 1-460): T1 sequence (P08482 1-460) with V5A, S254T, S309P, K320R, G337A, V413I
Kind of series: M1 agonist assay in new cell lines with expression resembling native levels. The series is classed as cell-based, rat and human. The note with it: new cell lines with expression more closely resembling native levels.

Numbering of substitutions follows the chain as printed. pEC50: −log10 of the molar value. Where two headings read alike, the source gives them in different places.

Chain of D2 receptor (P14416 whole entry): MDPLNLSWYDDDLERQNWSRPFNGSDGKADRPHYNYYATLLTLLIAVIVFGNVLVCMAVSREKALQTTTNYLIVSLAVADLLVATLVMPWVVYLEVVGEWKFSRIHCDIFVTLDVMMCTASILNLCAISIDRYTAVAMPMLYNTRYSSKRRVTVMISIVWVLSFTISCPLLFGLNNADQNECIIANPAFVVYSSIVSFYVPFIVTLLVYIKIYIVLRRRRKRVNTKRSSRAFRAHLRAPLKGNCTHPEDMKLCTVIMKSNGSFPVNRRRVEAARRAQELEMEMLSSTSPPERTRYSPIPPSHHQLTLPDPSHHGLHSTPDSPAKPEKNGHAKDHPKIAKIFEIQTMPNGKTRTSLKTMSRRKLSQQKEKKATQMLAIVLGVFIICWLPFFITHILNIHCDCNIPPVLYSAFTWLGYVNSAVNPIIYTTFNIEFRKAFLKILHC

`CCOC(=O)N1CCC(N2CCC[C@@H](NC(=O)c3cccc(OC)c3)C2)CC1` [20d]: the pEC50 with M2–M5 [1] is below 5.00.
In the case of `CCOC(=O)N1CCC(NCCNC(=O)c2ccccc2C)CC1` [compound 8], the pEC50 in the series with M2–M5 [1] and in the series with M2–M5 [2] was below 4.52 throughout. The “activity in radioligand binding panel” value in series [3] is listed as at most 50%. Besides, the “soluble APP (sAPPα)” value in the series on TREx293-hM1 cells [4] was “significant increase”. The “effect on NMDA receptor currents” value in series [5] is reported as “potentiated NMDA receptor currents”.
Consider `CCOC(=O)N1CCC(N2CCC[C@@H](NC(=O)c3ccc(OC)cc3)C2)CC1` [20i], for which the pEC50 with M2–M5 [1] is below 5.00.
For the compound `CCOC(=O)N1CCC(N2C[C@@H]3C[C@H]2CN3C(=O)c2ccccc2C)CC1` [compound 14], the M1 activation result at M1 [6] is “less than 30%”.
Regarding `CCOC(=O)N1CCC(N2CCC[C@@H](NC(=O)C3CCCC3)C2)CC1` [20k], the pEC50 in the series on M2–M5 [1] is below 5.00.
`CCOC(=O)N1CCC(N2CCC[C@H](NC(=O)c3ccccc3C)C2)CC1` [compound 16]: on M1 [6], the “M1 activation” value is “inactive”.
For the compound `CCOC(=O)N1CCC(N2CCC[C@@H](NC(=O)c3ccc(F)c(F)c3)C2)CC1` [20e], the pEC50 in the series with M2–M5 [1] is below 5.00.
For the compound `CCOC(=O)N1CCC(N2C[C@H]3CN(C(=O)c4ccccc4C)C[C@H]3C2)CC1` [compound 15], at M1 [6], the M1 activation result is recorded as “less than 30%”.
With `CCOC(=O)N1CCC(N2CCC[C@@H](NC(=O)C3CCCCC3)C2)CC1` [20g], the pEC50 with M2–M5 [1] is below 5.00.
Still for that read-out and setting: then `CCOC(=O)N1CCC(N2CCC[C@@H](NC(=O)c3ccccc3Cl)C2)CC1` [20j], with below 5.00.
Still for that read-out and setting: then `CCOC(=O)N1CCC(N2CCC[C@@H](NC(=O)c3ccc(F)cc3C)C2)CC1` [20a], with below 5.00.
Still for that read-out and setting: then `CCOC(=O)N1CCC(N2CCC[C@@H](NC(=O)c3cccs3)C2)CC1` [20h], with below 5.00; and `CCOC(=O)N1CCC(N2CCC[C@@H](NC(=O)c3ccc(C)cc3)C2)CC1` [20f], with below 5.00; and `CCOC(=O)N1CCC(N2CCC[C@@H](NC(=O)c3cccc(F)c3)C2)CC1` [20c], with below 5.00.
For the compound `C[N+](C)(C)CCOC(N)=O.[Cl-]` [carbachol], the “increase in soluble APP (sAPPα)” value in the series on TREx293-hM1 cells [7] is reported as “significant increase”.
Take `CCOC(=O)N1CCC(N2CCC[C@@H](NC(=O)c3ccccc3)C2)CC1` [20b]: in the series on M2–M5 [1], the pEC50 was below 5.00.
As for `CCOC(=O)N1CCC(N2CCN(C(=O)c3ccccc3C)CC2)CC1` [compound 13], on M1 [6], the M1 activation result is listed as “less than 30%”.
As for `CCOC(=O)N1CCC(N2CCC[C@@H](NC(=O)c3ccccc3C)C2)CC1` [compound 17], at M1 [6], the “M1 activation” value is “full activation of M1”. The pEC50 in the series with M2–M5 [1] was below 4.52. The “inhibition in radioligand binding panel” value in [8] was at most 30%. Also, the “functional activity at the D2 receptor” value at D2 receptor was “no functional activity”. Besides, the “persistence of potentiation after washout” value in [9] worked out at 10 min. The “effect on NMDA receptor currents” value in series [9] (listed as VU0364572) is on record as “potentiates NMDA receptor currents”. Also, the CLint scaled in the series “intrinsic clearance, rat” came out at 23.4 mL/min/kg. This compound gave a CLint scaled in series [10] of 11.2 mL/min/kg. For the same compound, in “oral plasma:brain level”, the Brain came to 1.89 µM, the “Brain:Plasma” value came to 1.17 and the Plasma is 1.62 µM. Further, the concentration at 90 min in “oral plasma:brain level” (male, Sprague-Dawley, rat, brain, oral, 10 mg/kg) is 2230 nM. The Kp at 1.5 h in “oral plasma:brain level” (male, Sprague-Dawley, rat, brain/plasma, po, 10 mg/kg, Brain:Plasma) stood at 1.54. For the same compound, the “ACh Max versus high-expressing HTS lines” value on M1 [11] is “slightly lower ACh Max”.
